Laboratory results as given in PubChem BioAssay AID743243 (The Scripps Research Institute Molecular Screening Center, 2013).
Calls of active or inactive are those of the source.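 How the source made its calls: active means IC50 of 10 µM or lower; inactive means IC50 above 10 µM.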

These molecules were tested against ADP-ribosylation factor GTPase-activating protein 1 (Rattus norvegicus) (UniProt Q62848) (assay: IC50 of ARFGAP1-driven ARF1 GTPase inhibition – biochemical, fluorescence polarization, round 000, late-stage follow-up (AID 743243)). Conditions: ARFGAP1-stimulated ARF1 GTP hydrolysis, GDP fluorescence polarization.
Summary of the method: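 Test system – purified His6-tagged rat Arfgap1 GAP domain (residues 1-136) · Doses – triplicate series, top 165 µM · Schedule – 20 min enzyme-compound preincubation, then 120 min GTPase reaction, 25 °C · Signal – FP GDP tracer-antibody displacement, 620/688 nm · Controls – wells without Arfgap1 as full-inhibition reference · Replicates – each compound dose series run in triplicate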

ADP-ribosylation factor GTPase-activating protein 1 (Rattus norvegicus), sequence (Q62848 1-136 limits assumed): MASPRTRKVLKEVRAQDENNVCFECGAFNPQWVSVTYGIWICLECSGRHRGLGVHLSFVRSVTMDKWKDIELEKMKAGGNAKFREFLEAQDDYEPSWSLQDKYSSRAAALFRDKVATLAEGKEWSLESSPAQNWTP

SMILES	IC50
O=C(NCC1CCCO1)c1ccc2c(c1)C(=O)N(c1ccccc1-c1ccccc1)C2=O (stereo not drawn)	> 165 µM (inactive)
Cc1cccc(-c2nnn3c2nc(NCCc2ccc(S(N)(=O)=O)cc2)c2ccc(Cl)cc23)c1	inactive
COc1ccc(CNc2nc3c(-c4cccc(F)c4)nnn3c3cc(Cl)ccc23)cc1	> 165 µM (inactive)
NS(=O)(=O)c1ccc(CCNc2nc3c(-c4cccc(Cl)c4)nnn3c3ccccc23)cc1	inactive
COc1ccc(CNc2nc3c(-c4cccc(F)c4)nnn3c3ccccc23)cc1	inactive
Cc1cccc(-c2nnn3c2nc(NCCc2ccc(S(N)(=O)=O)cc2)c2ccccc23)c1	inactive
O=C(NC1CCCCC1)c1ccc2c(c1)C(=O)N(c1ccccc1-c1ccccc1)C2=O	> 165 µM (inactive)
Fc1cccc(-c2nnn3c2nc(NCc2ccc4c(c2)OCO4)c2ccccc23)c1	> 165 µM (inactive)
CCOCCCNC(=O)c1ccc2c(c1)C(=O)N(c1ccc(Cn3cncn3)cc1)C2=O	> 165 µM (inactive)
Cc1ccc(Oc2ccc3c(c2)C(=O)N(c2cccc4ncccc24)C3=O)cc1C	> 165 µM (inactive)
Cc1ccc(N2C(=O)c3ccc(C(=O)N4CCN(Cc5ccccc5)CC4)cc3C2=O)cc1	> 165 µM (inactive)
Cc1ccc(CNc2nc3c(-c4cccc(F)c4)nnn3c3cc(Cl)ccc23)cc1	> 165 µM (inactive)
NS(=O)(=O)c1ccc(CCNc2nc3c(-c4cccc(F)c4)nnn3c3ccccc23)cc1	inactive
NS(=O)(=O)c1ccc(CCNc2nc3c(-c4ccc(Cl)cc4)nnn3c3ccccc23)cc1	inactive
O=C1c2ccc(Oc3ccc(Br)cc3)cc2C(=O)N1c1cccc2ncccc12	inactive
O=C1c2ccccc2C(=O)N1c1cccc2ncccc12	> 165 µM (inactive)
Fc1cccc(-c2nnn3c2nc(NCCc2ccccc2)c2ccccc23)c1	> 165 µM (inactive)

SMILES	IC50
Fc1cccc(-c2nnn3c2nc(NCCc2ccccc2)c2ccc(Cl)cc23)c1	> 165 µM (inactive)
O=C(NCCc1nc2ccccc2[nH]1)c1ccc2c(c1)C(=O)N(c1ccc(F)cc1)C2=O	> 165 µM (inactive)
O=C(NCC1CCCO1)c1ccc2c(c1)C(=O)N(c1cccc3ccccc13)C2=O (stereo not drawn)	> 165 µM (inactive)
CC(CNc1nc2c(-c3cccc(F)c3)nnn2c2ccccc12)c1ccccc1 (stereo not drawn)	> 165 µM (inactive)
COc1ccccc1Oc1ccc2c(c1)C(=O)N(c1cccc3ncccc13)C2=O	> 165 µM (inactive)
CC(C)CNC(=O)c1ccc2c(c1)C(=O)N(c1ccccc1-c1ccccc1)C2=O	> 165 µM (inactive)
O=C1c2cc(Cl)c(Cl)cc2C(=O)N1c1cccc2ncccc12	> 165 µM (inactive)
Fc1cccc(-c2nnn3c2nc(NCCc2ccc(Cl)cc2)c2ccccc23)c1	> 165 µM (inactive)
Cc1ccc(N2C(=O)c3ccc(C(=O)N4c5ccccc5CC4C)cc3C2=O)cc1 (stereo not drawn)	> 165 µM (inactive)
COc1ccc(CCNc2nc3c(-c4cccc(F)c4)nnn3c3cc(Cl)ccc23)cc1OC	> 165 µM (inactive)
CC(C)(C)NC(=O)c1ccc2c(c1)C(=O)N(c1ccccc1-c1ccccc1)C2=O	> 165 µM (inactive)
NS(=O)(=O)c1ccc(CCNc2nc3c(-c4cccc(C(F)(F)F)c4)nnn3c3ccccc23)cc1	6.9 µM
Cc1cccc(Oc2ccc(N3C(=O)c4ccc(C(=O)OCC(=O)Nc5cccc(C)c5C)cc4C3=O)cc2)c1	> 165 µM (inactive)
O=C(NCc1ccco1)c1ccc2c(c1)C(=O)N(c1ccc(C(=O)c3ccccc3)cc1)C2=O	> 165 µM (inactive)
Cc1cccc(N2C(=O)c3ccc(C(=O)NC4CCCCC4)cc3C2=O)c1C	> 165 µM (inactive)
Cc1ccc(N2C(=O)c3ccc(C(=O)OCC(=O)C(C)(C)C)cc3C2=O)cc1	> 165 µM (inactive)

Results, then the molecule that gave them:

IC50	SMILES
> 165 µM (inactive)	O=C(COC(=O)c1ccc2c(c1)C(=O)N(c1cccc(C(F)(F)F)c1)C2=O)c1ccc(Cl)cc1
> 165 µM (inactive)	O=C(COC(=O)c1ccc2c(c1)C(=O)N(c1cccc(Cl)c1Cl)C2=O)c1ccccc1
> 165 µM (inactive)	COc1cccc(C(=O)COC(=O)c2ccc3c(c2)C(=O)N(c2cccc(C(F)(F)F)c2)C3=O)c1
> 165 µM (inactive)	Cc1ccc(C(=O)C(C)OC(=O)c2ccc3c(c2)C(=O)N(c2cccc(Cl)c2Cl)C3=O)cc1 (stereo not drawn)
> 165 µM (inactive)	O=C(COC(=O)c1ccc2c(c1)C(=O)N(c1ccccc1Cl)C2=O)c1ccc(Br)cc1
> 165 µM (inactive)	Cc1ccc(C(=O)COC(=O)c2ccc3c(c2)C(=O)N(c2cccc4ncccc24)C3=O)cc1
> 165 µM (inactive)	COc1cccc(C(=O)COC(=O)c2ccc3c(c2)C(=O)N(c2ccc(F)cc2)C3=O)c1
> 165 µM (inactive)	CCCOC(=O)c1ccc2c(c1)C(=O)N(c1cccc3ccccc13)C2=O
> 165 µM (inactive)	COc1ccccc1N1C(=O)c2ccc(C(=O)OCC(=O)c3ccc(Br)cc3)cc2C1=O
> 165 µM (inactive)	Cc1ccc(C(=O)COC(=O)c2ccc3c(c2)C(=O)N(c2cccc4ccccc24)C3=O)cc1
> 165 µM (inactive)	O=C(COC(=O)c1ccc2c(c1)C(=O)N(c1cc(C(F)(F)F)ccc1Cl)C2=O)c1ccccc1
2.13 µM	O=C(COC(=O)c1ccc2c(c1)C(=O)N(c1cccc3ncccc13)C2=O)c1ccc(Cl)cc1
> 165 µM (inactive)	Cc1ccc(N2C(=O)c3ccc(C(=O)OCC(=O)c4ccccc4)cc3C2=O)c(C)c1
> 165 µM (inactive)	O=C(OCC(=O)c1cccs1)c1ccc2c(c1)C(=O)N(c1cccc3ccccc13)C2=O
> 165 µM (inactive)	O=C(COC(=O)c1ccc2c(c1)C(=O)N(c1cccc(Cl)c1Cl)C2=O)c1ccc(F)cc1
